Non-standard residues stand in square brackets, D forms with d. Residues, ends and D or L forms follow the SMILES beside them. Dmt = Cc1cc(O)cc(C)c1C[C@H](N)C(=O)O; Tic = O=C(O)[C@@H]1Cc2ccccc2CN1

This test addresses Delta-type opioid receptor (Mus musculus, UniProt P32300). The test can be described thus: Antagonist activity against delta opioid receptor in mouse vas deferens assessed as effect on deltorphin 2-induced contraction. The test is classed as functional, tissue-based. As to conditions: read-out: pA2 (converted). The procedure, abridged: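 pA2 was measured against the δ agonist deltorphin II in mouse vas deferens and determined by the Kosterlitz and Watt method.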

Chain of Delta-type opioid receptor (P32300 whole entry): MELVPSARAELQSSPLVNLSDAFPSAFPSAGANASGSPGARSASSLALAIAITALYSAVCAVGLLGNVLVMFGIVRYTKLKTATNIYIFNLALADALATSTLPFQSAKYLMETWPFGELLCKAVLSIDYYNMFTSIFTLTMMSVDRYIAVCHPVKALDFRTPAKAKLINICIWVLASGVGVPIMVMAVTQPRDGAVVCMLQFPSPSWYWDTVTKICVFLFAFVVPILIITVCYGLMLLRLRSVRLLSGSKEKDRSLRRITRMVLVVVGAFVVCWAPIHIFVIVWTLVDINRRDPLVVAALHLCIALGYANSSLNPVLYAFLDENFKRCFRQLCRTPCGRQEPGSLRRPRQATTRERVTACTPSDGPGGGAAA

As for `Cc1cc(O)cc(C)c1C[C@H](N)C(=O)N1Cc2ccccc2C[C@H]1C(=O)N[C@@H](Cc1ccccc1)C(=O)N[C@@H](Cc1ccccc1)C(=O)O` (H-[Dmt][Tic]FF-OH), the Kb was 0.2 nM.

These data come from ChEMBL document CHEMBL1153516, “Influence of the side chain next to C-terminal benzimidazole in opioid pseudopeptides containing the Dmt-Tic pharmacophore” (J Med Chem, 2009).
